Laboratory results: ChEMBL document CHEMBL1667809, “Synthesis and in vitro antibacterial activity of 7-(3-alkoxyimino-5-amino/methylaminopiperidin-1-yl)fluoroquinolone derivatives” (Bioorg Med Chem Lett, 2011)
In brackets after ≈: the same amount, converted by molar mass.

Legend:
Staphylococcus aureus [1] = assay: Antibacterial activity against Staphylococcus aureus ATCC 25923 after 18 to 24 hrs by agar dilution method; type: functional
Procedure, shortened: (§1)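 Agar dilution on Petri dishes, each inoculated with 10⁴ cfu of the strain and incubated at 35 °C for 18–24 h. MIC read as the lowest compound concentration giving no visible growth on the plate.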

Staphylococcus aureus [2] = assay: Antibacterial activity against methicillin-sensitive Staphylococcus aureus 10-04 after 18 to 24 hrs by agar dilution method; type: functional; procedure, shortened: as §1
Staphylococcus aureus [3] = assay: Antibacterial activity against methicillin-resistant Staphylococcus aureus 10-05 after 18 to 24 hrs by agar dilution method; type: functional
Procedure, shortened: (§2)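 Agar dilution on Petri dishes, each inoculated with 10⁴ cfu. Plates incubated at 35 °C for 18–24 h. MIC taken as the lowest test-compound concentration giving no visible growth on the plate. Reference drugs gemifloxacin, ciprofloxacin and levofloxacin run alongside for comparison.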

[4] = tested on: Staphylococcus epidermidis; assay: Antibacterial activity against methicillin-sensitive Staphylococcus epidermidis 10-4 after 18 to 24 hrs by agar dilution method; type: functional; procedure, shortened: as §1
[5] = tested on: Staphylococcus epidermidis; assay: Antibacterial activity against methicillin-resistant Staphylococcus epidermidis 10-5 after 18 to 24 hrs by agar dilution method; type: functional; procedure, shortened: as §2
Streptococcus pneumoniae = assay: Antibacterial activity against Streptococcus pneumoniae 1001 after 18 to 24 hrs by agar dilution method; type: functional; procedure, shortened: as §1
Streptococcus pyogenes [6] = assay: Antibacterial activity against Streptococcus hemolyticus 1002 after 18 to 24 hrs by agar dilution method; type: functional; procedure, shortened: as §1
Escherichia coli [7] = assay: Antibacterial activity against Escherichia coli ATCC 25922 after 18 to 24 hrs by agar dilution method; type: functional; procedure, shortened: as §1
Escherichia coli [8] = assay: Antibacterial activity against Escherichia coli 10-02 after 18 to 24 hrs by agar dilution method; type: functional; procedure, shortened: as §1
Klebsiella pneumoniae = assay: Antibacterial activity against Klebsiella pneumoniae 10-1 after 18 to 24 hrs by agar dilution method; type: functional; procedure, shortened: as §1
Pseudomonas aeruginosa [9] = assay: Antibacterial activity against Pseudomonas aeruginosa ATCC 27853 after 18 to 24 hrs by agar dilution method; type: functional; procedure, shortened: as §1
Pseudomonas aeruginosa [10] = assay: Antibacterial activity against Pseudomonas aeruginosa 10-1 after 18 to 24 hrs by agar dilution method; type: functional; procedure, shortened: as §1
[11] = Cytotoxicity against african green monkey Vero cells after 24 hrs; type: cell-based; conditions: chlorocebus sabaeus
Procedure, shortened: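 Vero cells exposed to graded compound concentrations for 24 h, then viability assessed; CC₅₀ derived from the viability data.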

[12] = tested on: Staphylococcus epidermidis; assay: Ratio of compound MIC to GMFX MIC for methicillin-resistant Staphylococcus epidermidis 10-5; type: functional
[13] = tested on: Staphylococcus epidermidis; assay: Ratio of compound MIC to LVFX MIC for methicillin-resistant Staphylococcus epidermidis 10-5; type: functional
[14] = tested on: Staphylococcus epidermidis; assay: Ratio of compound MIC to CPFX MIC for methicillin-resistant Staphylococcus epidermidis 10-5; type: functional
Staphylococcus aureus [15] = assay: Ratio of compound MIC to GMFX MIC for methicillin-sensitive Staphylococcus aureus 10-04; type: functional
Staphylococcus aureus [16] = assay: Ratio of compound MIC to LVFX MIC for methicillin-sensitive Staphylococcus aureus 10-04; type: functional
Staphylococcus aureus [17] = assay: Ratio of compound MIC to CPFX MIC for methicillin-sensitive Staphylococcus aureus 10-04; type: functional
Streptococcus pyogenes [18] = assay: Ratio of compound MIC to GMFX MIC for Streptococcus hemolyticus 1002; type: functional
Streptococcus pyogenes [19] = assay: Ratio of compound MIC to LVFX MIC for Streptococcus hemolyticus 1002; type: functional
Streptococcus pyogenes [20] = assay: Ratio of compound MIC to CPFX MIC for Streptococcus hemolyticus 1002; type: functional
Staphylococcus aureus [21] = assay: Ratio of compound MIC to GMFX MIC for methicillin-resistant Staphylococcus aureus 10-05; type: functional
Staphylococcus aureus [22] = assay: Ratio of compound MIC to LVFX MIC for methicillin-resistant Staphylococcus aureus 10-05; type: functional
Staphylococcus aureus [23] = assay: Ratio of compound MIC to CPFX MIC for methicillin-resistant Staphylococcus aureus 10-05; type: functional

Row | Structure (SMILES) | MIC (Staphylococcus aureus [1]) [mg/L] | MIC (Staphylococcus aureus [2]) [mg/L] | MIC (Staphylococcus aureus [3]) [mg/L] | MIC [4] [mg/L] | MIC [5] [mg/L] | MIC (Streptococcus pneumoniae) [mg/L] | MIC (Streptococcus pyogenes [6]) [mg/L] | MIC (Escherichia coli [7]) [mg/L] | MIC (Escherichia coli [8]) [mg/L] | MIC (Klebsiella pneumoniae) [mg/L] | MIC (Pseudomonas aeruginosa [9]) [mg/L] | MIC (Pseudomonas aeruginosa [10]) [mg/L] | CC50 at 24 h [11] [µM] | Ratio [12] | Ratio [13] | Ratio [14] | Ratio (Staphylococcus aureus [15]) | Ratio (Staphylococcus aureus [16]) | Ratio (Staphylococcus aureus [17]) | other results
1 | CO/N=C1\CC(N)CN(c2c(F)cc3c(=O)c(C(=O)O)cn(C4CC4)c3c2OC)C1 (centres undefined) | 0.25 (≈ 0.597 µM) | 0.5 (≈ 1.19 µM) | 4 (≈ 9.56 µM) | 2 (≈ 4.78 µM) | 4 (≈ 9.56 µM) | 0.25 (≈ 0.597 µM) | 4 (≈ 9.56 µM) | 0.25 (≈ 0.597 µM) | 0.25 (≈ 0.597 µM) | 64 (≈ 153 µM) | 4 (≈ 9.56 µM) | 4 (≈ 9.56 µM) | 885 | 2 | 2 | 4 | 4 | 4 | 4 | Ratio (Streptococcus pyogenes [18]): 2; Ratio (Streptococcus pyogenes [19]): 2; Ratio (Streptococcus pyogenes [20]): 2
2 | CCO/N=C1\CC(N)CN(c2c(F)cc3c(=O)c(C(=O)O)cn(C4CC4)c3c2OC)C1 (centres undefined) | 0.25 (≈ 0.578 µM) | 0.125 (≈ 0.289 µM) | 2 (≈ 4.62 µM) | 1 (≈ 2.31 µM) | 2 (≈ 4.62 µM) | 0.125 (≈ 0.289 µM) | 8 (≈ 18.5 µM) | 0.25 (≈ 0.578 µM) | 0.25 (≈ 0.578 µM) | 128 (≈ 296 µM) | 8 (≈ 18.5 µM) | > 128 | 879 | 4 | 4 | 8 | 16 | 16 | 16 | Ratio (Staphylococcus aureus [21]): 2; Ratio (Staphylococcus aureus [22]): 2; Ratio (Staphylococcus aureus [23]): 2
